Assays:
[1] = Inhibition of HCV isolate HC-J4 NS5B deltaC21 polymerase; design: species or system Hepatitis C virus isolate HC-J4
Summary of the method: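 Inhibitor was preincubated 5 min, then 250 nM 5′-biotin-rU₁₂ primer, poly-rA template, UTP and ³H-UTP were added (5% DMSO). After 2 h, SPA beads/EDTA stop, then CsCl for 1 h, then scintillation count. IC50 by 4-parameter logistic fit.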

Hepatitis C virus = assay: Antiviral activity against HCV 1b infected in human Huh7 cells after 46-50 hrs by luc/neo ET replicon assay; conditions: genotype 1b, Huh-7, 46-50 h
[2] = Cytotoxicity against human HuH7 cells; format: cell-based, Huh-7
Summary of the method: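 Huh-7 cells stably carrying luc/neo ET replicon, grown in DMEM with 10% fetal calf serum, seeded at 5 × 10³ cells/well. DMSO serial dilutions were added ~24 h after plating (final DMSO 1%), with exposure for 46–50 h. Luminescence vs log concentration was fitted to a 4-parameter logistic to give EC50 and CC50.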

| SMILES | IC50 [1] [nM] | EC50 (Hepatitis C virus) [nM] | CC50 [2] [nM] |
| --- | --- | --- | --- |
| CS(=O)(=O)Nc1ccc2c(c1)S(=O)(=O)N=C(c1c(O)n3nccc3n(Cc3ccccc3)c1=O)N2 | < 5 | 4000 | > 100000 |
| Cc1cc2n(CCC(C)C)c(=O)c(C3=NS(=O)(=O)c4cc(NS(C)(=O)=O)ccc4N3)c(O)n2n1 | < 5 | 1700 | > 100000 |
| CS(=O)(=O)Nc1ccc2c(c1)S(=O)(=O)N=C(c1c(O)n3nccc3n(Cc3ccc(F)cc3)c1=O)N2 | < 5 | 12000 | > 100000 |
| CS(=O)(=O)Nc1ccc2c(c1)S(=O)(=O)N=C(c1c(O)n3nccc3n(CCc3ccc(F)cc3)c1=O)N2 | 18 | > 100000 | > 100000 |
| CC(C)CCn1c(=O)c(C2=NS(=O)(=O)c3cc(NS(C)(=O)=O)ccc3N2)c(O)n2ncnc12 | < 5 | 6700 | > 100000 |
| CC(C)CCn1c(=O)c(C2=NS(=O)(=O)c3cc(NS(C)(=O)=O)ccc3N2)c(O)n2nc(C3CC3)cc12 | 9 | > 20000 | > 100000 |

Now from value to compound, other results behind:

| IC50 [1] [nM] | EC50 (Hepatitis C virus) [nM] | SMILES | CC50 [2] [nM] |
| --- | --- | --- | --- |
| < 5 | 150 | CC(C)CC[C@@]1(C)C(=O)C(C2=NS(=O)(=O)c3cc(NS(C)(=O)=O)ccc3N2)=C(O)c2cccn21 | 19500 |
| 150 | 4900 | CC(C)CC[C@]1(C)C(=O)C(C2=NS(=O)(=O)c3cc(NS(C)(=O)=O)ccc3N2)=C(O)c2cccn21 | 170000 |
| < 5 | 1100 | CC(C)CCC1(C)C(=O)C(C2=NS(=O)(=O)c3cc(NS(C)(=O)=O)ccc3N2)=C(O)c2ccnn21 (centres undefined) | > 100000 |
| < 5 | 550 | CC(C)CCn1c(=O)c(C2=NS(=O)(=O)c3cc(NS(C)(=O)=O)ccc3N2)c(O)n2nccc12 | > 100000 |
| < 5 | 550 | CC(C)CCn1c(=O)c(C2=NS(=O)(=O)c3cc(NS(C)(=O)=O)ccc3N2)c(O)n2ccnc12 | > 1000 |
| < 5 | 6600 | CC(C)CCC1(C)C(=O)C(C2=NS(=O)(=O)c3cc(NS(C)(=O)=O)ccc3N2)=C(O)c2cncn21 (centres undefined) | > 100000 |
| < 5 | 230 | CC(C)CCC1(C)C(=O)C(C2=NS(=O)(=O)c3cc(NS(C)(=O)=O)ccc3N2)=C(O)c2cccn21 (centres undefined) | > 100000 |

Reference: ChEMBL document CHEMBL1153628, “HCV NS5B polymerase inhibitors 2: Synthesis and in vitro activity of (1,1-dioxo-2H-[1,2,4]benzothiadiazin-3-yl) azolo[1,5-a]pyridine and azolo[1,5-a]pyrimidine derivatives” (Bioorg Med Chem Lett, 2009)
